# Columns and labels:
# Assay type in all cases: functional
# Rattus norvegicus [1] = assay: Effect on plasma growth hormone in anesthetized rat at a dose of 1 ug/100 g of body weight
# Method in brief: (§1)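 Male Charles River rats (175–350 g) anesthetized with sodium pentobarbital (6 mg/100 g body wt); 30 min later, 6–9 per group received a single subcutaneous 0.5-mL injection of saline, GRF(1-29)NH₂ reference, or one of two analogue doses. Jugular vein blood was drawn 15 min post-injection, and plasma GH was measured by radioimmunoassay, reported as ng/mL ± SE.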
# Rattus norvegicus [2] = assay: Percent growth hormone releasing activity in anesthetized rat relative to hpGRF (1-29)NH2
# Method in brief: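 In pentobarbital-anesthetized male Charles River rats (6–9/group), two subcutaneous analogue doses and GRF(1-29)NH₂ reference doses were given. Plasma GH was measured by radioimmunoassay in jugular blood taken 15 min post-injection. Relative potency with 95% confidence limits came from a four-point assay design by Pugsley's method. Not active means no activity at the doses tested.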
# Rattus norvegicus [3] = assay: Effect on plasma growth hormone in anesthetized rat at a dose of 0.4 ug/100 g of body weight; method in brief: as §1
# Rattus norvegicus [4] = assay: Effect on plasma growth hormone in anesthetized rat at a dose of 10 ug/100 g of body weight; method in brief: as §1
# Rattus norvegicus [5] = assay: Effect on plasma growth hormone in anesthetized rat at a dose of 4 ug/100 g of body weight; method in brief: as §1
# Rattus norvegicus [6] = assay: Effect on plasma growth hormone in anesthetized rat at a dose of 20 ug/100 g of body weight; method in brief: as §1
# Rattus norvegicus [7] = assay: Effect on plasma growth hormone in anesthetized rat at a dose of 125 ug/100 g of body weight; method in brief: as §1
# Rattus norvegicus [8] = assay: Effect on plasma growth hormone in anesthetized rat at a dose of 50 ug/100 g of body weight; method in brief: as §1
# Rattus norvegicus [9] = assay: Effect on plasma growth hormone in anesthetized rat at a dose of 0.25 ug/100 g of body weight; method in brief: as §1
# Rattus norvegicus [10] = assay: Effect on plasma growth hormone in anesthetized rat at a dose of 0.62 ug/100 g of body weight; method in brief: as §1
# Rattus norvegicus [11] = assay: Effect on plasma growth hormone in anesthetized rat at a dose of 3 ug/100 g of body weight; method in brief: as §1
# Rattus norvegicus [12] = assay: Effect on plasma growth hormone in anesthetized rat at a dose of 1.2 ug/100 g of body weight; method in brief: as §1
# Rattus norvegicus [13] = assay: Effect on plasma growth hormone in anesthetized rat at a dose of 16 ug/100 g of body weight; method in brief: as §1
# Rattus norvegicus [14] = assay: Effect on plasma growth hormone in anesthetized rat at a dose of 32 ug/100 g of body weight; method in brief: as §1
smiles,measurement,setting,value
CC[C@H](C)[C@H](NC(=O)[C@H](C)NC(=O)[C@H](CC(=O)O)NC(=O)[C@@H](C)NC(=O)[C@H](Cc1ccc(O)cc1)NC(C)=O)C(=O)N[C@@H](Cc1ccccc1)C(=O)N[C@H](C(=O)N[C@@H](CC(N)=O)C(=O)N[C@@H](CO)C(=O)N[C@@H](Cc1ccc(O)cc1)C(=O)N[C@@H](CCCN=C(N)N)C(=O)N[C@@H](CCCCN)C(=O)N[C@H](C(=O)N[C@@H](CC(C)C)C(=O)NCC(=O)N[C@@H](CCC(N)=O)C(=O)N[C@@H](CC(C)C)C(=O)N[C@@H](CO)C(=O)N[C@@H](C)C(=O)N[C@@H](CCCN=C(N)N)C(=O)N[C@@H](CCCCN)C(=O)N[C@@H](CC(C)C)C(=O)N[C@@H](CC(C)C)C(=O)N[C@@H](CCC(N)=O)C(=O)N[C@@H](CC(=O)O)C(=O)N[C@H](C(=O)N[C@@H](CCSC)C(=O)N[C@@H](CO)C(=O)N[C@@H](CCCN=C(N)N)C(N)=O)[C@@H](C)CC)C(C)C)[C@@H](C)O,Activity,Rattus norvegicus [1],2496 ng/mL
same,Activity,Rattus norvegicus [2],2558%
same,Activity,Rattus norvegicus [3],1300 ng/mL
CC[C@H](C)[C@H](NC(=O)[C@H](C)NC(=O)[C@H](CC(=O)O)NC(=O)[C@H](C)NC(=O)[C@@H](N)Cc1ccc(O)cc1)C(=O)N[C@@H](Cc1ccccc1)C(=O)N[C@H](C(=O)N[C@H](CC(N)=O)C(=O)N[C@@H](CO)C(=O)N[C@@H](Cc1ccc(O)cc1)C(=O)N[C@@H](CCCN=C(N)N)C(=O)N[C@@H](CCCCN)C(=O)N[C@H](C(=O)N[C@@H](CC(C)C)C(=O)NCC(=O)N[C@@H](CCC(N)=O)C(=O)N[C@@H](CC(C)C)C(=O)N[C@@H](CO)C(=O)N[C@@H](C)C(=O)N[C@@H](CCCN=C(N)N)C(=O)N[C@@H](CCCCN)C(=O)N[C@@H](CC(C)C)C(=O)N[C@@H](CC(C)C)C(=O)N[C@@H](CCC(N)=O)C(=O)N[C@@H](CC(=O)O)C(=O)N[C@H](C(=O)N[C@@H](CCSC)C(=O)N[C@@H](CO)C(=O)N[C@@H](CCCN=C(N)N)C(N)=O)[C@@H](C)CC)C(C)C)[C@@H](C)O,Activity,Rattus norvegicus [4],2397 ng/mL
same,Activity,Rattus norvegicus [5],1296 ng/mL
same,Activity,Rattus norvegicus [2],221%
CC[C@H](C)[C@H](NC(=O)[C@H](C)NC(=O)[C@H](CC(=O)O)NC(=O)[C@H](C)NC(=O)[C@@H](N)Cc1ccc(O)cc1)C(=O)N[C@@H](Cc1ccccc1)C(=O)N[C@H](C(=O)N[C@@H](CC(N)=O)C(=O)N[C@@H](CO)C(=O)N[C@@H](Cc1ccc(O)cc1)C(=O)N[C@@H](CCCN=C(N)N)C(=O)N[C@@H](CCCCN)C(=O)N[C@H](C(=O)N[C@@H](CC(C)C)C(=O)NCC(=O)N[C@@H](CCC(N)=O)C(=O)N[C@@H](CC(C)C)C(=O)N[C@@H](CO)C(=O)N[C@@H](C)C(=O)N[C@@H](CCCN=C(N)N)C(=O)N[C@@H](CCCCN)C(=O)N[C@@H](CC(C)C)C(=O)N[C@@H](CC(C)C)C(=O)N[C@@H](CCC(N)=O)C(=O)N[C@@H](CC(=O)O)C(=O)N[C@H](C(=O)N[C@@H](CCSC)C(=O)N[C@@H](CO)C(=O)N[C@@H](CCCN=C(N)N)C(N)=O)[C@@H](C)CC)C(C)C)[C@@H](C)O,Activity,Rattus norvegicus [6],1781 ng/mL
CC[C@H](C)[C@H](NC(=O)[C@H](C)NC(=O)[C@H](CC(=O)O)NC(=O)[C@@H](C)NC(=O)[C@@H](Cc1ccc(O)cc1)NC(C)=O)C(=O)N[C@@H](Cc1ccccc1)C(=O)N[C@H](C(=O)N[C@@H](CC(N)=O)C(=O)N[C@@H](CO)C(=O)N[C@@H](Cc1ccc(O)cc1)C(=O)N[C@@H](CCCN=C(N)N)C(=O)N[C@@H](CCCCN)C(=O)N[C@H](C(=O)N[C@@H](CC(C)C)C(=O)NCC(=O)N[C@@H](CCC(N)=O)C(=O)N[C@@H](CC(C)C)C(=O)N[C@@H](CO)C(=O)N[C@@H](C)C(=O)N[C@@H](CCCN=C(N)N)C(=O)N[C@@H](CCCCN)C(=O)N[C@@H](CC(C)C)C(=O)N[C@@H](CC(C)C)C(=O)N[C@@H](CCC(N)=O)C(=O)N[C@@H](CC(=O)O)C(=O)N[C@H](C(=O)N[C@@H](CCSC)C(=O)N[C@@H](CO)C(=O)N[C@@H](CCCN=C(N)N)C(N)=O)[C@@H](C)CC)C(C)C)[C@@H](C)O (stereo in doubt; 5),Activity,Rattus norvegicus [7],670 ng/mL
same,Activity,Rattus norvegicus [2],<5%
same,Activity,Rattus norvegicus [8],435 ng/mL
CC[C@H](C)[C@H](NC(=O)[C@H](C)NC(=O)[C@H](CC(=O)O)NC(=O)[C@@H](C)NC(=O)[C@@H](Cc1ccc(O)cc1)NC(C)=O)C(=O)N[C@@H](Cc1ccccc1)C(=O)N[C@H](C(=O)N[C@@H](CC(N)=O)C(=O)N[C@@H](CO)C(=O)N[C@@H](Cc1ccc(O)cc1)C(=O)N[C@@H](CCCN=C(N)N)C(=O)N[C@@H](CCCCN)C(=O)N[C@H](C(=O)N[C@@H](CC(C)C)C(=O)NCC(=O)N[C@@H](CCC(N)=O)C(=O)N[C@@H](CC(C)C)C(=O)N[C@@H](CO)C(=O)N[C@@H](C)C(=O)N[C@@H](CCCN=C(N)N)C(=O)N[C@@H](CCCCN)C(=O)N[C@@H](CC(C)C)C(=O)N[C@@H](CC(C)C)C(=O)N[C@@H](CCC(N)=O)C(=O)N[C@@H](CC(=O)O)C(=O)N[C@H](C(=O)N[C@@H](CCSC)C(=O)N[C@@H](CO)C(=O)N[C@@H](CCCN=C(N)N)C(N)=O)[C@@H](C)CC)C(C)C)[C@@H](C)O (stereo in doubt; 12),Activity,Rattus norvegicus [9],1235 ng/mL
same,Activity,Rattus norvegicus [10],2386 ng/mL
same,Activity,Rattus norvegicus [2],3817%
CC[C@H](C)[C@H](NC(=O)[C@H](C)NC(=O)[C@H](CC(=O)O)NC(=O)[C@@H](C)NC(=O)[C@@H](Cc1ccc(O)cc1)NC(C)=O)C(=O)N[C@@H](Cc1ccccc1)C(=O)N[C@H](C(=O)N[C@@H](CC(N)=O)C(=O)N[C@@H](CO)C(=O)N[C@@H](Cc1ccc(O)cc1)C(=O)N[C@@H](CCCN=C(N)N)C(=O)N[C@@H](CCCCN)C(=O)N[C@H](C(=O)N[C@@H](CC(C)C)C(=O)NCC(=O)N[C@@H](CCC(N)=O)C(=O)N[C@@H](CC(C)C)C(=O)N[C@@H](CO)C(=O)N[C@@H](C)C(=O)N[C@@H](CCCN=C(N)N)C(=O)N[C@@H](CCCCN)C(=O)N[C@@H](CC(C)C)C(=O)N[C@@H](CC(C)C)C(=O)N[C@@H](CCC(N)=O)C(=O)N[C@@H](CC(=O)O)C(=O)N[C@H](C(=O)N[C@@H](CCSC)C(=O)N[C@@H](CO)C(=O)N[C@@H](CCCN=C(N)N)C(N)=O)[C@@H](C)CC)C(C)C)[C@@H](C)O (stereo in doubt; 13),Activity,Rattus norvegicus [11],3504 ng/mL
same,Activity,Rattus norvegicus [2],1297%
same,Activity,Rattus norvegicus [12],1329 ng/mL
CC[C@H](C)[C@H](NC(=O)[C@H](C)NC(=O)[C@H](CC(=O)O)NC(=O)[C@@H](C)NC(=O)[C@@H](Cc1ccc(O)cc1)NC(C)=O)C(=O)N[C@@H](Cc1ccccc1)C(=O)N[C@H](C(=O)N[C@@H](CC(N)=O)C(=O)N[C@@H](CO)C(=O)N[C@@H](Cc1ccc(O)cc1)C(=O)N[C@@H](CCCN=C(N)N)C(=O)N[C@@H](CCCCN)C(=O)N[C@H](C(=O)N[C@@H](CC(C)C)C(=O)NCC(=O)N[C@@H](CCC(N)=O)C(=O)N[C@@H](CC(C)C)C(=O)N[C@@H](CO)C(=O)N[C@@H](C)C(=O)N[C@@H](CCCN=C(N)N)C(=O)N[C@@H](CCCCN)C(=O)N[C@@H](CC(C)C)C(=O)N[C@@H](CC(C)C)C(=O)N[C@@H](CCC(N)=O)C(=O)N[C@@H](CC(=O)O)C(=O)N[C@H](C(=O)N[C@@H](CCSC)C(=O)N[C@@H](CO)C(=O)N[C@@H](CCCN=C(N)N)C(N)=O)[C@@H](C)CC)C(C)C)[C@@H](C)O (stereo in doubt; 19),Activity,Rattus norvegicus [13],504 ng/mL
same,Activity,Rattus norvegicus [2],52%
same,Activity,Rattus norvegicus [14],2378 ng/mL

# — ChEMBL document CHEMBL1122887, “Structure-activity studies on the N-terminal region of growth hormone releasing factor” (1985)
